Source: ChEMBL document CHEMBL3244156, “Analgesic and tranquilizing activity of 5,8-disubstituted 1-tetralone Mannich bases” (1977)

Legend:
Mus musculus [1] = experiment: Analgesic activity in mouse assessed as tail-flick latency period at 100 mg/kg, ip after 2 hrs by tail flick test; format: functional; conditions: route intraperitoneal
Mus musculus [2] = experiment: Analgesic activity in mouse at 100 mg/kg, ip after 2 hrs by hot plate assay; format: functional; conditions: route intraperitoneal
Outline: (§1)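 Mice dropped into a glass cylinder on an aluminum plate held at 57 °C. Timed from foot contact to first hind-foot flick, with a 10-s limit. Observed 0.5 and 2 h after treatment. Value is % of mice failing to react within the limit. At least ten mice per dose.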

Rattus norvegicus [3] = experiment: Analgesic activity in rat assessed as median foot shock required to elicit flinch-jump at 32 mg/kg, ip after 2 hrs; format: functional; conditions: route intraperitoneal
Outline: (§2)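 Series given just before and 0.5 and 2 h after ip dosing. Flinch, squeak and jump were scored. Value is the median shock (mA) that elicits a jump. At least five rats per dose.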

Rattus norvegicus [4] = experiment: Neuroleptic activity in ip dosed rat assessed as drug required for blocking discriminated jump-out avoidance behavior in after 1 hr; format: functional
Outline: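 Rats trained in discriminated jump-out avoidance and tested 1 h after dosing. Value is an estimated ED50 for blocking avoidance.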

Mus musculus [5] = experiment: Neuroleptic activity in ip dosed mouse assessed as inhibition of amphetamine-induced mortality; format: functional
Outline: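 Aggregated mice in groups of ten given amphetamine. Value is an ED50 estimate for blocking lethality, bracketed between a dose where <5/10 died and a dose where >5/10 died.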

Canis familiaris [6] = experiment: Analgesic activity in dog assessed as rippling of skin at 5 mg/kg, ip after 2 hrs by radiant heat assay; format: functional, Canis lupus familiaris; conditions: route intraperitoneal
Outline: (§3)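 Dogs held in a harness with a shaved mid-back patch placed under a concealed radiant heat source. Endpoint is the latency from heat onset to skin "rippling". Baseline latency measured in each dog, then retested at 0.5 and 2 h after dosing. Result expressed as % of control.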

Rattus norvegicus [7] = experiment: Analgesic activity in rat assessed as median foot shock required to elicit flinch-jump at 10 mg/kg, ip after 2 hrs; format: functional; conditions: route intraperitoneal; outline: as §2
Canis familiaris [8] = experiment: Analgesic activity in dog assessed as rippling of skin at 10 mg/kg, po after 2 hrs by radiant heat assay; format: functional, Canis lupus familiaris; outline: as §3
Mus musculus [9] = experiment: Analgesic activity in mouse at 32 mg/kg, ip after 2 hrs by hot plate assay; format: functional; conditions: route intraperitoneal; outline: as §1
Mus musculus [10] = experiment: Analgesic activity in mouse assessed as tail-flick latency period at 32 mg/kg, ip after 2 hrs by tail flick test; format: functional; conditions: route intraperitoneal

Structure (SMILES) | Activity (Mus musculus [1]) [%] | Activity (Mus musculus [2]) [%] | Activity (Rattus norvegicus [3]) [mA] | also measured
CCOc1ccc(Cl)c2c1CCC(CN1CCCCC1)C2=O.Cl (stereo unspecified) | 33 | 33 | 0.6 | –
CCOc1ccc(Cl)c2c1CCC(CN1CCCC1)C2=O.Cl (stereo unspecified) | 60 | 30 | 0.6 | –
CCOc1ccc(Cl)c2c1CCC(CN1CCOCC1)C2=O.Cl (stereo unspecified) | 20 | 10 | 2.2 | –
Cl.O=C1c2ccccc2CCC1CN1CCCCC1 (stereo unspecified) | 0 | 0 | 0.8 | ED50 (Rattus norvegicus [4]): > 32 mg/kg; ED50 (Mus musculus [5]): > 100 mg/kg
COc1ccc(Cl)c2c1CC(CN1CCOCC1)C2=O.Cl (stereo unspecified) | 0 | 0 | 0.6 | –
COc1ccc(Cl)c2c1C(C)CC(CN1CCOCC1)C2=O.Cl (stereo unspecified) | 40 | 30 | 0.8 | –
COc1cccc2c1CCC(CN1CCCCC1)C2=O.Cl (stereo unspecified) | – | – | 0.8 | –
CCOC(=O)C1(c2ccccc2)CCN(C)CC1 [MEPERIDINE] | 70 | 50 | 1.2 | ED50 (Rattus norvegicus [4]): 10 mg/kg; Activity (Canis familiaris [6]): 150%
CCc1c(C)[nH]c2c1C(=O)C(CN1CCOCC1)CC2 (stereo unspecified) [MOLINDONE] | – | – | – | ED50 (Rattus norvegicus [4]): 3.2 mg/kg; ED50 (Mus musculus [5]): 3.2 mg/kg
CCN(CC)CC1CCc2c(OC)ccc(Cl)c2C1=O.O=C(O)/C=C\C(=O)O (stereo unspecified) | 0 | 20 | 0.6 | –
COc1ccc(Cl)c2c1CCC(CNC1CCCCC1)C2=O.Cl (stereo unspecified) | 0 | – | >2.2 | Activity (Rattus norvegicus [7]): 1.2 mA
COc1cccc2c1CCC(CN1CCCC1)C2=O.Cl (stereo unspecified) | 0 | 0 | 0.8 | –
CCOc1ccc(Cl)c2c1CCC(CN(C)C)C2=O.Cl (stereo unspecified) | 0 | 0 | 0.6 | –
COc1ccc(Cl)c2c1CCC(C(C)N1CCCCC1)C2=O.Cl (stereo unspecified) | 0 | 20 | 0.6 | –
COc1ccc(F)c2c1CCC(CN1CCCC1)C2=O.Cl (stereo unspecified) | 0 | 50 | 1.2 | –
COc1ccc(Cl)c2c1CC(CN1CCCC1)C2=O.Cl (stereo unspecified) | 0 | 0 | 0.6 | –
CNCC1CCc2c(OC)ccc(Cl)c2C1=O.Cl (stereo unspecified) | 0 | 10 | >2.2 | Activity (Rattus norvegicus [7]): 1.2 mA
COc1ccc(C)c2c1CCC(CN1CCCC1)C2=O.Cl (stereo unspecified) | 50 | 12.5 | 2.2 | –
COc1ccc(C)c2c1CCC(CN1CCOCC1)C2=O.Cl (stereo unspecified) | 0 | 10 | 0.6 | –
COc1ccc(Cl)c2c1CCC(C(c1ccccc1)N1CCOCC1)C2=O.Cl (stereo unspecified) | 0 | 0 | 0.6 | –
COc1cccc2c1CCC(CN1CCOCC1)C2=O.Cl (stereo unspecified) | – | – | 0.6 | –
COc1ccc(OC)c2c1CCC(CN1CCOCC1)C2=O.Cl (stereo unspecified) | 0 | 10 | 0.6 | –
COc1ccc(OC)c2c1CCC(CN(C)C)C2=O.Cl (stereo unspecified) | 0 | 10 | 0.6 | –
COc1ccc(Cl)c2c1C(C)CC(CN1CCCCC1)C2=O.Cl (stereo unspecified) | – | – | 1.2 | –
COc1ccc(F)c2c1CCC(CN1CCOCC1)C2=O.Cl (stereo unspecified) | 10 | 30 | 1.2 | –
COc1ccc(Cl)c2c1CCC(CN1CCCCC1)C2=O.Cl (stereo unspecified) | 0 | 0 | >2.2 | ED50 (Rattus norvegicus [4]): 32 mg/kg; Activity (Rattus norvegicus [7]): 2.2 mA; ED50 (Mus musculus [5]): 10 mg/kg; Activity (Canis familiaris [8]): 110%
COc1cccc2c1CCC(CN(C)C)C2=O.Cl (stereo unspecified) | 0 | 0 | 1.2 | –
COc1ccc(F)c2c1CCC(CN1CCCCC1)C2=O.Cl (stereo unspecified) | – | – | 1.6 | Activity (Mus musculus [9]): 60%; Activity (Mus musculus [10]): 10%
